According to ChEMBL document CHEMBL4602651, “Development of selective mono or dual PROTAC degrader probe of CDK isoforms” (Eur J Med Chem, 2020):
Activity calls are given as the source filed them. The rule behind the calls is not given here.

Legend:
[1] = molecular target: T1, Protein cereblon/Cyclin-dependent kinase 2/Cyclin-dependent kinase 9 (Homo sapiens, UniProt P24941+P50750+Q96SW2); test: Protac activity at CRBN/CDK2/CDK9 in AR-negative human PC3 cells assessed as induction of CDK2 protein degradation at 1 uM after 12 hrs by Western blot analysis; type: cell-based; details: PC-3
Summary of the method: (§1)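 PC-3 cells (5 × 10^5 per well) treated 12 h at single concentrations (50 nM, 500 nM, 1, 5 or 30 µM). RIPA lysates (50 µg) run on 10% SDS-PAGE and immunoblotted for CDK2, CDK5, CDK9 with β-tubulin loading control, then detected by chemiluminescence. Band intensities quantified densitometrically.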

[2] = molecular target: Protein cereblon/Cyclin-dependent kinase 2 (Homo sapiens) (UniProt P24941+Q96SW2); test: Protac activity at CRBN/CDK2 in AR-negative human PC3 cells assessed as induction of CDK2 protein degradation at 50 nM after 12 hrs by Western blot analysis; type: cell-based; details: PC-3; summary of the method: as §1
[3] = tested on: PC-3; test: Antiproliferative activity against AR-negative human PC3 cells assessed as reduction in cell viability after 5 days by CCK8 assay; type: functional, cell-based; details: PC-3, 120 h
Summary of the method: (§2)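 Cells seeded at 3 × 10^3 per well for 24 h, then dosed in 10-point, 3-fold serial dilution from 10 µM. CCK-8 added after 5 days, 4 h at 37 °C, absorbance at 450 nm. IC50 averaged from three separate determinations (at least two independent runs, duplicate wells). PC-3 grown in DMEM/F12 (1:1), LO2 in RPMI 1640, both with 10% FBS.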

[4] = molecular target: T1, Protein cereblon/Cyclin-dependent kinase 2/Cyclin-dependent kinase 9; test: Protac activity at CRBN/CDK2/CDK9 in AR-negative human PC3 cells assessed as induction of CDK9 protein degradation after 24 hrs by Western blot analysis; type: cell-based
Summary of the method: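 PC-3 cells exposed to a degrader concentration series, then immunoblotted for CDK2 and CDK9 versus β-tubulin. The figure legend gives 24 h exposure. DC50 taken as mean of 2 determinations from densitometry.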

[5] = molecular target: T1, Protein cereblon/Cyclin-dependent kinase 2/Cyclin-dependent kinase 9; test: Protac activity at CRBN/CDK2/CDK9 in AR-negative human PC3 cells assessed as induction of CDK9 protein degradation at 500 nM after 4 hrs by Western blot analysis relative to control; type: cell-based; details: PC-3
Summary of the method: (§3)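 PC-3 cells treated with 500 nM degrader for varying times. Lysates blotted for CDK2, CDK4, CDK6, CDK9, c-Myc and Mcl-1, each at 1/1000 primary antibody, with β-tubulin reference and chemiluminescent detection.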

[6] = molecular target: Protein cereblon/Cyclin-dependent kinase 4 (Homo sapiens) (UniProt P11802+Q96SW2); test: Protac activity at CRBN/CDK4 in AR-negative human PC3 cells assessed as induction of CDK4 protein degradation at 500 nM after 24 hrs by Western blot analysis; type: cell-based; details: PC-3; summary of the method: as §3
[7] = molecular target: Protein cereblon/Cyclin-dependent kinase 6 (Homo sapiens) (UniProt Q00534+Q96SW2); test: Protac activity at CRBN/CDK6 in AR-negative human PC3 cells assessed as induction of CDK4 protein degradation at 500 nM after 24 hrs by Western blot analysis; type: cell-based; details: PC-3; summary of the method: as §3
[8] = molecular target: T1, Protein cereblon/Cyclin-dependent kinase 2/Cyclin-dependent kinase 9; test: Protac activity at CRBN/CDK2/CDK9 in AR-negative human PC3 cells assessed as reduction in c-Myc protein expression at 500 nM measured after 2 to 24 hrs by Western blot analysis; type: cell-based; details: PC-3; summary of the method: as §3
[9] = tested on: L02; test: Cytotoxicity against human LO2 cells assessed as reduction in cell viability after 5 days by CCK-8 assay; type: cell-based; details: L02, 120 h; summary of the method: as §2
[10] = molecular target: T1, Protein cereblon/Cyclin-dependent kinase 2/Cyclin-dependent kinase 9; test: Protac activity at CRBN/CDK2/CDK9 in human MCF7 cells assessed as CDK2 degradation at 0.25 to 10 uM after 12 hrs by Westernblot analysis; type: cell-based
Summary of the method: (§4)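 22Rv1, HCT-116 (RPMI 1640, 10% FBS) and MCF-7 cells treated with degrader at indicated concentrations for 12 h. CDK2 and CDK9 blotted with β-tubulin loading control.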

[11] = molecular target: T1, Protein cereblon/Cyclin-dependent kinase 2/Cyclin-dependent kinase 9; test: Protac activity at CRBN/CDK2/CDK9 in human HCT116 cells assessed as CDK2 degradation at 0.25 to 10 uM after 12 hrs by Westernblot analysis; type: cell-based; details: HCT-116; summary of the method: as §4
[12] = tested on: PC-3; test: Induction of cell cycle arrest in human PC3 cells assessed as accumulation at G0/G1 phase at 250 nM after 48 hrs by propidium iodide staining based flow cytometry (reference value: 59.80%); type: functional
[13] = tested on: PC-3; test: Induction of cell cycle arrest in human PC3 cells assessed as accumulation at G2/M phase at 250 nM after 48 hrs by propidium iodide staining based flow cytometry (reference value: 22.24%); type: functional
[14] = tested on: PC-3; test: Induction of cell cycle arrest in human PC3 cells assessed as accumulation at G0/G1 phase at 1 uM after 48 hrs by propidium iodide staining based flow cytometry (reference value: 59.80%); type: functional
[15] = tested on: PC-3; test: Induction of cell cycle arrest in human PC3 cells assessed as accumulation at S phase at 3 uM after 48 hrs by propidium iodide staining based flow cytometry (reference value: 17.96%); type: functional
[16] = tested on: PC-3; test: Antiproliferative activity against AR-negative human PC3 cells at 2 uM after 24 hrs by CFSE dye based flow cytometry; type: functional, cell-based
Summary of the method: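 PC-3 cells treated 24 h at 2 µM alongside DMSO control. Single-cell suspension labelled with CFSE (final 5 µM) for 15 min at room temperature in the dark, then proliferation read by flow cytometry.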

[17] = molecular target: T1, Protein cereblon/Cyclin-dependent kinase 2/Cyclin-dependent kinase 9; test: Protac activity at CRBN/CDK2/CDK9 in AR-negative human PC3 cells assessed as induction of CDK2 protein degradation at 500 nM after 4 hrs by Western blot analysis; type: cell-based; details: PC-3; summary of the method: as §3
[18] = molecular target: T1, Protein cereblon/Cyclin-dependent kinase 2/Cyclin-dependent kinase 9; test: Protac activity at CRBN/CDK2/CDK9 in AR-negative human PC3 cells assessed as reduction in Mcl-1 protein expression at 500 nM measured after 2 to 24 hrs by Western blot analysis; type: cell-based; details: PC-3; summary of the method: as §3
[19] = molecular target: T1, Protein cereblon/Cyclin-dependent kinase 2/Cyclin-dependent kinase 9; test: Protac activity at CRBN/CDK2/CDK9 in AR-negative human PC3 cells assessed as CDK9 degradation at 250 nM preincubated with FN-1501 for 2 hrs and measured after 8 hrs by Western blot analysis; type: cell-based; details: PC-3
Summary of the method: (§5)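 PC-3 cells pretreated 2 h with 5 µM DMSO, FN-1501, pomalidomide or MG-132, then exposed to degrader at 250 nM for 8 h. Lysates probed for CDK2 and CDK9, β-tubulin as loading control. 50 µg protein per lane, 10% SDS-PAGE, chemiluminescent detection.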

[20] = molecular target: T1, Protein cereblon/Cyclin-dependent kinase 2/Cyclin-dependent kinase 9; test: Protac activity at CRBN/CDK2/CDK9 in AR-negative human PC3 cells assessed as CDK9 degradation at 250 nM preincubated with proteasome inhibitor MG132 for 2 hrs and measured after 8 hrs by Western blot analysis; type: cell-based; details: PC-3; summary of the method: as §5
[21] = molecular target: T1, Protein cereblon/Cyclin-dependent kinase 2/Cyclin-dependent kinase 9; test: Protac activity at CRBN/CDK2/CDK9 in human MCF7 cells assessed as CDK9 degradation at 0.25 to 10 uM after 12 hrs by Westernblot analysis; type: cell-based; summary of the method: as §4
[22] = molecular target: T1, Protein cereblon/Cyclin-dependent kinase 2/Cyclin-dependent kinase 9; test: Protac activity at CRBN/CDK2/CDK9 in human 22Rv1 cells assessed as CDK9 degradation at 0.25 to 10 uM after 12 hrs by Westernblot analysis; type: cell-based; details: CWR22R; summary of the method: as §4
[23] = molecular target: T1, Protein cereblon/Cyclin-dependent kinase 2/Cyclin-dependent kinase 9; test: Protac activity at CRBN/CDK2/CDK9 in AR-negative human PC3 cells assessed as induction of CDK9 protein degradation at 1 uM after 12 hrs by Western blot analysis; type: cell-based; details: PC-3; summary of the method: as §1
[24] = molecular target: T1, Protein cereblon/Cyclin-dependent kinase 2/Cyclin-dependent kinase 9; test: Protac activity at CRBN/CDK2/CDK9 in AR-negative human PC3 cells assessed as induction of CDK9 protein degradation at 30 uM after 12 hrs by Western blot analysis; type: cell-based; details: PC-3; summary of the method: as §1

Protein cereblon/Cyclin-dependent kinase 4 (Homo sapiens), sequence (P11802 2-303 limits assumed): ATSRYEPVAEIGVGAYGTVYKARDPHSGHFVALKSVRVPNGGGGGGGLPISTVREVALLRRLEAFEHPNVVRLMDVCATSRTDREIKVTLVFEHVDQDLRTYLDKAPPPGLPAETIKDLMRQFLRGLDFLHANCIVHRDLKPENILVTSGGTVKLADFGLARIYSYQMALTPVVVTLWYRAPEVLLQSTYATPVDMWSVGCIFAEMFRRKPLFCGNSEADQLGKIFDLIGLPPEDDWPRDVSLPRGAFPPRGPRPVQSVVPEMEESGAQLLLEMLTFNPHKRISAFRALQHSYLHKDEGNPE
Protein cereblon/Cyclin-dependent kinase 4 (Homo sapiens), sequence (Q96SW2 whole entry partner): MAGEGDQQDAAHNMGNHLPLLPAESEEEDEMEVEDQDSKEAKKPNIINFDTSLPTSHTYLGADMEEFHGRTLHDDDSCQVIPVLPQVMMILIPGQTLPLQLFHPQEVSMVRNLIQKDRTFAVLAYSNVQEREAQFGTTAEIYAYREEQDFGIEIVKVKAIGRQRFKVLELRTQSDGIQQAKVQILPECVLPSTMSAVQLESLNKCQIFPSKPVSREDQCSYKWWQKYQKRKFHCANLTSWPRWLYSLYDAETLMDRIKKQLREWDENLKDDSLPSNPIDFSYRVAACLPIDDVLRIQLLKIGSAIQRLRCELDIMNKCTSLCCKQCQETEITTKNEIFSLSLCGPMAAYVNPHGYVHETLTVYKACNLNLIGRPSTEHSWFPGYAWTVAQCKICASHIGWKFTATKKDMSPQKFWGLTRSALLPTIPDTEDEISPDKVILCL
Protein cereblon/Cyclin-dependent kinase 6 (Homo sapiens), sequence (Q00534 whole entry, looked up): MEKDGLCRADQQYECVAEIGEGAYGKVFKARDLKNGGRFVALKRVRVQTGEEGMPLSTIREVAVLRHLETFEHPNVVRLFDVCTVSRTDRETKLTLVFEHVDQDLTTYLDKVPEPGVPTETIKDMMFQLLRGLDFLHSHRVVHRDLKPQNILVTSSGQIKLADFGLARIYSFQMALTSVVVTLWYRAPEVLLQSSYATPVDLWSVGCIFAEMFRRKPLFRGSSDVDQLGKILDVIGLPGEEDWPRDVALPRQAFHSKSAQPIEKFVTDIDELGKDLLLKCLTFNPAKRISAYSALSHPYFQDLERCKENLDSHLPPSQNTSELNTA
Protein cereblon/Cyclin-dependent kinase 6 (Homo sapiens), sequence (Q96SW2 whole entry, looked up): as the sequence (Q96SW2 whole entry partner) above

Structure (SMILES): O=C(CCC(=O)N1CCN(Cc2ccc(NC(=O)c3n[nH]cc3Nc3ncnc4[nH]ccc34)cc2)CC1)NCCNc1cccc2c1C(=O)N(C1CCC(=O)NC1=O)C2=O (stereo not given)
- Activity [1]: Active
- Activity [2]: Active
- IC50 [3]: 120 nM
- Activity ([4]; PC-3): Dose-dependent effect
- DC50 ([4]; pc-3): 33 nM
- Activity [5]: > 80%
- Activity [6]: inactive
- Activity [7]: inactive
- Activity [8]: Active
- IC50 [9]: 7990 nM
- Activity [10]: Active
- Activity [11]: Active
- Activity [12]: 50.15%
- Activity [13]: 22.13%
- Activity [14]: 53.95%
- Activity [15]: 11.24%
- Activity [16]: Active
- Activity [17]: Active
- Activity [18]: Active
- Activity [19]: inactive
- Activity [20]: inactive
- Activity [21]: Active
- Activity [22]: Active
- Activity [23]: Active
- Activity [24]: Active
